Assay results published in BindingDB's records for doi:10.1016/j.bmc.2011.04.027 (University of Mansoura, 2011).
pIC50: −log10 of the molar value.

molecular target: T1, Prostaglandin G/H synthase 1 (Ovis aries, UniProt P05979); test: Inhibition of ovine COX1 assessed as PGF2alpha production from PGH2 after 5 mins by enzyme immunoassay
T1 sequence (P05979 whole entry): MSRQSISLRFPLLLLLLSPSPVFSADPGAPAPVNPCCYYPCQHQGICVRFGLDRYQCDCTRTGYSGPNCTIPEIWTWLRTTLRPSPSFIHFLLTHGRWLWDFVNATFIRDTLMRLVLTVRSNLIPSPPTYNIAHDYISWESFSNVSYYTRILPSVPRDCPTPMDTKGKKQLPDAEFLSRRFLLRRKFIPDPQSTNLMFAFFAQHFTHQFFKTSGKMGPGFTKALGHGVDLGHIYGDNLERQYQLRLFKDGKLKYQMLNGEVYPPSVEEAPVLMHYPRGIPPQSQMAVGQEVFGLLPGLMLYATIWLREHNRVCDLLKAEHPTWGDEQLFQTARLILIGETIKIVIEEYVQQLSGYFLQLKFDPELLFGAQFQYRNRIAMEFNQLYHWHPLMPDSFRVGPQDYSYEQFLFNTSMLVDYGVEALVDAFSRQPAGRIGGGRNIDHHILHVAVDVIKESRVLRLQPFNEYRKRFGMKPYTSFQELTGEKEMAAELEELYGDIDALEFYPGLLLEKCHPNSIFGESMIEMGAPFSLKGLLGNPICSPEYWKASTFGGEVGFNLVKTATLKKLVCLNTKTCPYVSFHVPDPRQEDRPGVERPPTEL
Procedure, shortened: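 Ovine COX-1 in reaction buffer with 2 mM phenol and heme, preincubated with six test concentrations (1 mL final) for 5 min at 37 °C. Arachidonic acid was then added and the reaction stopped with 1 M HCl after 2 min. Prostanoids were reduced with stannous chloride and quantified by competitive acetylcholinesterase-tracer EIA (Ellman's reagent, 410 nm). IC50 came from concentration–inhibition curves, duplicate determinations.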

| pIC50 | Compound |
| --- | --- |
| < 4.30 | FC(F)(F)c1[nH]nc(-c2ccc(Cl)cc2)c1N=Nc1ccccc1Cl [3-(4-Chlorophenyl)-4-(2-(2-chlorophenyl)hydrazono)-5-trifuoromethyl)-4H-pyrazole] |
| < 4.30 | FC(F)(F)c1cc(N=Nc2c(-c3ccc(Cl)cc3)n[nH]c2C(F)(F)F)cc(C(F)(F)F)c1 [3-(4-Chlorophenyl)-4-(2-(3,5-bis(trifluoromethyl)phenyl)hydrazono)-5-trifuoromethyl)-4H-pyrazole] |
| < 4.30 | COc1ccc(N=Nc2c(-c3ccc(Cl)cc3)n[nH]c2C(F)(F)F)cc1 [3-(4-Chlorophenyl)-4-(2-(4-methoxyphenyl)hydrazono)-5-trifuoromethyl)-4H-pyrazole] |
| < 4.30 | O=[N+]([O-])c1ccc(/N=N/c2c(-c3ccc(Cl)cc3)n[nH]c2C(F)(F)F)cc1 [3-(4-Chlorophenyl)-4-(2-(4-nitrophenyl)hydrazono)-5-trifuoromethyl)-4H-pyrazole] |
